Measurements published in ChEMBL document CHEMBL1681770, “CD22-antagonists with nanomolar potency: the synergistic effect of hydrophobic groups at C-2 and C-9 of sialic acid scaffold” (Bioorg Med Chem, 2011).

Legend:
B-cell receptor CD22 [1] = target: T1, B-cell receptor CD22 (Homo sapiens, UniProt P20273); assay: Antagonist activity at human CD22 after 1 hr by competitive ELISA; assay type: functional
T1 sequence (P20273 whole entry): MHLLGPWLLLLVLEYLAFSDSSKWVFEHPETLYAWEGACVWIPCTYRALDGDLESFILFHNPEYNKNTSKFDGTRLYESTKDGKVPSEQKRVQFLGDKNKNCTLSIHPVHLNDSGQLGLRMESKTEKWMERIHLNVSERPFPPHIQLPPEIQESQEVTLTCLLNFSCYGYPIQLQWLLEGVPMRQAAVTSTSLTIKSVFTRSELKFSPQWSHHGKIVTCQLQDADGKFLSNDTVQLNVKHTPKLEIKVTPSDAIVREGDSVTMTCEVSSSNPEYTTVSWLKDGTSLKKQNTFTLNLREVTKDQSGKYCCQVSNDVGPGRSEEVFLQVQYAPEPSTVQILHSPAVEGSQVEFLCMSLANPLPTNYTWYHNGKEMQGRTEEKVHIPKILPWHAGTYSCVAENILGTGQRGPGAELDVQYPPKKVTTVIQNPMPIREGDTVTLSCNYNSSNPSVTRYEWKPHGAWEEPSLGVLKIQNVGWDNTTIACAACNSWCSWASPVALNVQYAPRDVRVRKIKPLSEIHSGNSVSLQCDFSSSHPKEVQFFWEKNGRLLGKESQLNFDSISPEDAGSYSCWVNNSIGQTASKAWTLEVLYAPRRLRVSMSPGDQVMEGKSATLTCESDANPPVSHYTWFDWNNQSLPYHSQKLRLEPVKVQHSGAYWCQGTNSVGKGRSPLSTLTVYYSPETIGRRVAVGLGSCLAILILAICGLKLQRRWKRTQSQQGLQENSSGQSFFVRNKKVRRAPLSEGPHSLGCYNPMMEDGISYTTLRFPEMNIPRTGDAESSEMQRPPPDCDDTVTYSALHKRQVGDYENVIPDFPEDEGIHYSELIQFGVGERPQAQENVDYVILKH
In short: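 Neutravidin-precoated plates (1 μg/well, overnight, 4°C) were blocked with 0.5% BSA in HBSS for 30 min at 37°C. Biotinylated Siaα2-6LacNAc-PAA (0.625 μg/mL) was bound 1 h at RT. Inhibitor and precomplexed hCD22-Fc/goat anti-human IgG F(ab')2 were added and bound 30 min at 37°C. After HBSS washes: TMB, H2SO4 stop, OD450. Triplicates, mean ± SD.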

[2] = target: T2, B-cell receptor CD22 (Mus musculus) (UniProt P35329); assay: Ratio of IC50 for 9-(4'-hydroxy-4-biphenyl)acetamido-9-deoxy-Neu5Gca2-6GalOMP to IC50 for compound at mouse CD22
T2 sequence (whole entry): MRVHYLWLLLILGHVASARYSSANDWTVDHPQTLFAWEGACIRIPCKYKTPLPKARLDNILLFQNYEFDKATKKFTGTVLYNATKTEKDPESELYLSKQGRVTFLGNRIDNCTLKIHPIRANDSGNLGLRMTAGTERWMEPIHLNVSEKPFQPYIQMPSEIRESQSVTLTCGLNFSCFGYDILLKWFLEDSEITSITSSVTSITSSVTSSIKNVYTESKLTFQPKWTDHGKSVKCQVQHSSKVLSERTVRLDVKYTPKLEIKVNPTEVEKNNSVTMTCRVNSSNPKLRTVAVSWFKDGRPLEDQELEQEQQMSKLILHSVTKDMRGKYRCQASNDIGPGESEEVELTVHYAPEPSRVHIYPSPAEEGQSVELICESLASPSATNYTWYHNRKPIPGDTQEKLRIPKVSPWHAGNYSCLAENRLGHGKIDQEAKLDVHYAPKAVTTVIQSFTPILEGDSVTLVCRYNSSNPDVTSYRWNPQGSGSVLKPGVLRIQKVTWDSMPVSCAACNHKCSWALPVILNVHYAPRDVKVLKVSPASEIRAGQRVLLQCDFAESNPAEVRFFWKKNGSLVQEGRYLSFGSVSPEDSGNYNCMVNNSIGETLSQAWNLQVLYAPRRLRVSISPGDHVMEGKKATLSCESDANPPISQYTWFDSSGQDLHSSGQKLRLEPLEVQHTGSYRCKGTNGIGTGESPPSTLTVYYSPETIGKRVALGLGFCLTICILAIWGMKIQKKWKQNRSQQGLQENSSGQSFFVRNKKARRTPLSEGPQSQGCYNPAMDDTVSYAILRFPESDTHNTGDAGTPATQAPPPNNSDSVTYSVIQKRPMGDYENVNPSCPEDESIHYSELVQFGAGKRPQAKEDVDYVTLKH
In short: (§1)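 Relative inhibitory potency (rIP) = IC50 of the 9-biphenylacetamido Neu5Gcα2-6GalOMP reference divided by IC50 of the test sialoside, each IC50 taken from the competition ELISA for the respective CD22 species. Values above 1.0 mean tighter binding than the reference.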

[3] = target: T3, Myelin-associated glycoprotein (Homo sapiens, UniProt P20916); assay: Inhibition of human MAG after 30 min by competitive ELISA
T3 sequence (P20916 whole entry): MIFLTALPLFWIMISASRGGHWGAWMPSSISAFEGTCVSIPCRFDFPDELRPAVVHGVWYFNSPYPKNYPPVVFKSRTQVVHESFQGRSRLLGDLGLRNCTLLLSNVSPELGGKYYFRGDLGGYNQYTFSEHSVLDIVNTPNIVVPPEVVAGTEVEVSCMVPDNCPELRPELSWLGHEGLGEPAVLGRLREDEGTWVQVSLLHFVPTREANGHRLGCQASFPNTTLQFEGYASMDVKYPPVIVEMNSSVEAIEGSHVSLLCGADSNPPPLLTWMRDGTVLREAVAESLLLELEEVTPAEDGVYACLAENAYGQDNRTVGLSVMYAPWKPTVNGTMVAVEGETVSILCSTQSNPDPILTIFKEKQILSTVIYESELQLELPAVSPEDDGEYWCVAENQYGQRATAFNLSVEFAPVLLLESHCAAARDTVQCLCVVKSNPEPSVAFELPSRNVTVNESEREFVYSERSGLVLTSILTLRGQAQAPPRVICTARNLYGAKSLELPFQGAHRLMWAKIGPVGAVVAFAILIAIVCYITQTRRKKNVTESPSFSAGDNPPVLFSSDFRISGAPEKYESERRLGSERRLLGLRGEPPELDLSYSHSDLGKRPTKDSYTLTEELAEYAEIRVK

[4] = target: B-cell receptor CD22 (Homo sapiens) (UniProt P20273); assay: Ratio of IC50 for 9-(4'-hydroxy-4-biphenyl)acetamido-9-deoxy-Neu5Gca2-6GalOMP to IC50 for compound at human CD22; in short: as §1
Homo sapiens = species on record: Homo sapiens; assay: Selectivity ratio of IC50 for human MAG to IC50 for human CD22
B-cell receptor CD22 [5] = target: T4, B-cell receptor CD22 (Mus musculus, UniProt P35329); assay: Antagonist activity at mouse CD22 after 1 hr by competitive ELISA; assay type: functional
T4 sequence (P35329 whole entry): T2 sequence (whole entry)
In short: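 Competition ELISA. Wells coated overnight with streptavidin (40 μg/mL in 50 mM NaHCO3, pH 8.5), then loaded 1 h with biotinylated sialoside probe (4 μg/mL in PBS) and blocked 3 h with 0.5% BSA/PBS. Graded inhibitor concentrations were incubated 1 h with 0.5 μg CD22Fc. After PBS/0.05% Tween 20 washes, bound Fc was detected with alkaline phosphatase anti-human IgG Fc. Triplicates, mean ± SD.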

[6] = target: T3, Myelin-associated glycoprotein; assay: Inhibition of human MAG after 1 hr by competitive ELISA; conditions: in the assay text read “after 30 min” for “after 1 hr”
In short: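 Neutravidin plates as for hCD22, with biotinylated Siaα2-3LacNAc-PAA (0.33 μM) bound 1 h at RT. MAG-Fc (~0.12 μg/ml) was pretreated with V. cholerae sialidase (0.4 mU/ml) 45 min, stopped with 1 mM EDTA, then complexed 45 min with goat anti-human IgG F(ab')2 (0.05 μg/mL) and HRP anti-goat F(ab')2 (0.0167 μg/mL). Complex was diluted 3:2, bound with inhibitor 30 min at 37°C, and read by TMB at OD450.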

IC50 (B-cell receptor CD22 [1]) | Ratio IC50 [2] | IC50 [3] | Ratio IC50 [4] | Ratio IC50 (Homo sapiens) | IC50 (B-cell receptor CD22 [5]) | IC50 [6] | SMILES
70 nM | 20.2 | 164 µM | 12 | 432 | 0.19 µM | – | O=C(Cc1ccc(-c2ccc(O)cc2)cc1)NC[C@@H](O)[C@@H](O)[C@@H]1O[C@@](OCc2ccc(-c3ccccc3)cc2)(C(=O)O)C[C@H](O)[C@H]1NC(=O)CO
– | – | 136 µM | – | 41.5 | 3.84 µM | – | COc1ccc(O[C@@H]2O[C@H](CO[C@]3(C(=O)O)C[C@H](O)[C@@H](NC(=O)CO)[C@H]([C@H](O)[C@H](O)CNC(=O)Cc4ccc(-c5ccc(O)cc5)cc4)O3)[C@H](O)[C@H](O)[C@H]2O)cc1
820 nM | 1.2 | – | 0.6 | 3.4 | 5.03 µM | 9.27 µM | O=C(CO)N[C@H]1[C@H]([C@H](O)[C@H](O)CNCc2ccc(-c3ccc(O)cc3)cc2)O[C@@](OCc2ccccc2)(C(=O)O)C[C@@H]1O

Continued, compound first:

SMILES | IC50 (B-cell receptor CD22 [1]) | Ratio IC50 [2] | IC50 [3] | Ratio IC50 [4] | Ratio IC50 (Homo sapiens) | IC50 (B-cell receptor CD22 [5]) | IC50 [6]
O=C(CO)N[C@H]1[C@H]([C@H](O)[C@H](O)CNCc2ccc(-c3ccc(O)cc3)cc2)O[C@@](OCc2ccc(-c3ccccc3)cc2)(C(=O)O)C[C@@H]1O | 1120 nM | 0.3 | 16.6 µM | 0.5 | 7.4 | 23.3 µM | –
O=C(Cc1ccc(-c2ccc(O)cc2)cc1)NC[C@@H](O)[C@@H](O)[C@@H]1O[C@@](OCc2ccccc2)(C(=O)O)C[C@H](O)[C@H]1NC(=O)CO | 130 nM | 38.4 | 171 µM | 7 | 712 | 0.1 µM | –
COc1ccc(O[C@@H]2O[C@H](CO[C@]3(C(=O)O)C[C@H](O)[C@@H](NC(=O)CO)[C@H]([C@H](O)[C@H](O)CNCc4ccc(-c5ccc(O)cc5)cc4)O3)[C@H](O)[C@H](O)[C@H]2O)cc1 | 530 nM | 1 | – | 1 | 11.4 | 6.43 µM | 37.4 µM
O=C(Cc1ccc(-c2ccc(F)cc2)cc1)NC[C@@H](O)[C@@H](O)[C@@H]1O[C@@](OCc2ccccc2)(C(=O)O)C[C@H](O)[C@H]1NC(=O)CO | – | 0.77 | – | – | – | 5 µM | –
